Laboratory results from the EternaBench riboswitch data.

Test system: MS2 coat protein
Assay: apparent Kd, MS2 coat protein; higher = weaker binding; RNA-MaP array; FMN 200 µM where present
Outline: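 Apparent Kd: the median of filtered binding-curve fits from single clusters. Designs were transcribed on Illumina sequencing-chip clusters by stalled E. coli RNA polymerase and titrated with SNAP-549-labelled MS2 coat protein from 0.7 or 1.5 nM, doubling to 3 µM, in 100 mM Tris-HCl pH 7.5, 80 mM KCl, 4 mM MgCl2, BSA, DTT, yeast tRNA and Tween-20. Each series ran without and then with constant ligand, and green signal was normalised to red-channel RNA signal and control-cluster median Fmax.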

[1] = designed as: OFF switch for flavin mononucleotide, no ligand
[2] = ligand present: flavin mononucleotide, designed as: OFF switch for flavin mononucleotide
[3] = designed as: ON switch for flavin mononucleotide, no ligand
[4] = ligand present: flavin mononucleotide, designed as: ON switch for flavin mononucleotide

Sequence | apparent Kd [1] [nM] | apparent Kd [2] [nM] | apparent Kd [3] [nM] | apparent Kd [4] [nM]
CAGAAGUCAGGAUAUGCAUGGCGGGACUUGCGUCGUGGCGUGCAGAAGGGACAUGAGGAUCACCCAUGUAAAGC | 50.9 | 51.2 |  | 
UGAUCUAUGUAGAAGGCCCAUAUCUAUAUUUAGGGAGGAUAUACAUGAGGAUCACCCAUGUAUAGAGCUAGUGGACUGGUCAGC | 48 | 69.4 |  | 
AAGCUCGUGUGAGGAUAUGCCGCCGUUUCGGCUGCAGAAGGUGCUACGUUACAUGAGGAUCACCCAUGUCUCUGUUGUUUCGUA |  |  | 42.6 | 49.7
UAUGUAUUCGUAGGAUAUCCGUCGCCACCGUGUGGAGAAGGACGAACAUGAGGAUCACCCAUGUAUCAUGGUGUAGACAAUUUU | 77 | 135 |  | 
CUUCGUAUAGAGGAUAUAGGAUACUGCGGUGUCCUAGAAGGCUGUACAUGAGGAUCACCCAUGUACUUCAGAUC | 12.6 | 17.9 |  | 
AAUAGUGGCGUAGGAUAUCUGCGUACAUGAGGAUCACCCAUGUCUCCCAACUGCUGAGCUGGGACAGAGAAGGGCGACCGCAUA |  |  | 225 | 85.4
GCGAGGACGGCAGGAUAUUGACAUGAGGAUCACCCAUGUAUUUGGGAGUGUUCACUGAAUUCUUACGAGAAGGGCCGUCCACGC | 312 | 261 |  | 
UGACAUAUAUAGAAGGGUAGUAGGGUAUUACAUGAGGAUCACCCAUGUAUUAUAGGAUAUGUAUAAAGUUAUUAUUCAAGUAAA | 15.8 | 13 |  | 
UUCGGCGCAGGAUAUACAGUUUUGUGUUGAAUCGGCGCGGGACAUGAGGAUCACCCAUGUAGAAGGGUGUUGAA | 682 | 470 |  | 
AUGUUACAUGAGGAUCACCCAUGUGAGGAUAUGUGUACUGGUAAAAAAGUGUUUGGCCACAGAAGGCAUUUGGG | 50.4 | 148 |  | 
UCACGGGACUAAGGAUAUACAUGAACUAUUAUUGUAGAAGGUAGAAUGUUAGCUUAUACACUAAACAUGAGGAUCACCCAUGUA | 36.5 | 32.8 |  | 
GCGCGCGCAGGAUAUACAAUGGGCCCGGGAAACCGGGCCCUACAUGAGGAUCACCCAUGUAGAAGGGUGUGUGU | 606 | 468 |  | 
AGUCGGCGAGGAUAUACAUGAGGAUCACCCAUGUGAGAGAUAAAAGUGAGUUAGACAAGUAGAAGGCGCUGACA | 59.7 | 469 |  | 
UUACAUACAAAGGUACAUGAGGAUCACCCAUGUUUAUUGGGAAGAAGGGUAACAGUACUACAUAUAUAGGAUAUUUCACAAAUG |  |  | 195 | 144
CUAUUAUUGAUCCAUUUUUUCAACAUGAGGAUCACCCAUGUGCAGGAUAUCGUGAUUAUUAUCAACGAGAAGGGCAGAUUCACG | 59.3 | 178 |  | 
GUGUAGUCAGGAUAUACAUAGGAAGAGAAGAGAAGAGAAGCACAUGAGGAUCACCCAUGUAGAAGGGACAGUGU | 70.9 | 82.9 |  | 
CCCUCACAUGAGGAUCACCCAUGUCAGGAUAUGCGCGGCCAAAAGGGCUGCUAAGGCAGCAGAAGGGACGUGAA | 15.9 | 19.5 |  | 
CCGCAUAAGCAGGAUAUCGUAUCGGAAACGAUACGAGAAGGGUUAACAUGAGGAUCACCCAUGUUCCUUAACGG | 17.9 | 18.2 |  | 
GGUUGGUAUUACAACGGCCUGAGGGAGGAUAUACAAGGCCGGCGUCGCACAUGAGGAUCACCCAUGUAGAAGGCCCAAGGCCUG | 6.97 | 12 |  | 

Sequence | apparent Kd [1] [nM] | apparent Kd [2] [nM] | apparent Kd [3] [nM] | apparent Kd [4] [nM]
GCACUUUUAUUUGAACCGAUUCGAACAUGAGGAUCACCCAUGUAGGAUAUGCUAAAAGUUGUGAUGCAGAAGGACAUUAAGUGC | 5.94 | 6.99 |  | 
AAUAACAGAGGAUAUACUAUUUUAUGUGUUUAUUGUUUUGAACAUGAGGAUCACCCAUGUAGAAGGCUGAUUAA | 41 | 58.7 |  | 
GGUUAGAAAGGAUAUACAUGUCGUGAGACAUCUUGCACCUAACAUGAGGAUCACCCAUGUAGAAGGUUCAAGCC | 17.4 | 30.5 |  | 
GGACGUCACAUGAACAUGAGGAUCACCCAUGUAAAUUCUCAUGAGGAUAUGGUUCCUAAUUGGAACCAGAAGGCGUGGACGUCC |  |  | 957 | 430
GGACCGUGCAGAGUUCGCGGUCGGCAGGAUAUGACAUGAGGAUCACCCAUGUGAACUCCAUUGGGUCAGAAGGGCCACGACACA | 19.8 | 78 |  | 
UGUGUGUGACAGGAUAUGCUGGUUAUGAGACGGGUAGAAGGGUCUACAUGAGGAUCACCCAUGUGGCCGGUUGG | 19 | 21.2 |  | 
AGCUAGUCAGGAUAUACAAACAUGUCAAAAGACGUGAAGAGACAUGAGGAUCACCCAUGUAGAAGGGACUAGCA | 26.6 | 70.9 |  | 
CUUUUGUGAGGAUAUUAGUAGUAAAUAAAUAAAAUUACUACUGAGAAGGCACAUGAGGAUCACCCAUGUUCCUU | 12.6 | 38 |  | 
AGAGUGUCAGGAUAUCCUGCUGUGCGGAAUAUGUAUUCACGGGAGAAGGGACAUGAGGAUCACCCAUGUUUGAG | 20.6 | 20.8 |  | 
GGUGCUAUGUAGAAGGCAGAUCUGAUUCAGAUCUGAGGAUAUACAUGAGGAUCACCCAUGUUAAGCACCAGCACGAGAGUGCAA | 6.49 | 11.2 |  | 
ACAGCGUGAGGAUAUACAUGAGGAUCACCCAUGUAUGGCAGGUUAUCCUGUCGUAAGUGUAGAAGGCACGCUGU | 20.4 | 58.5 |  | 
CGCUAGUCAGGAUAUACGAACAUGUCAAAAGACGUGAAGGGACAUGAGGAUCACCCAUGUAGAAGGGACUAGCG | 36.8 | 206 |  | 
AGUGUCAUCGAGAAGGCCUCAACAUGAGGAUCACCCAUGUUGCAAAAUGGGAGGAUAUCGCGCGUUCAAAAACGUUUCGUAGCA |  |  | 42.3 | 17.6
GUGUGCAGAGGAUAUACAGAGGAAAAGAAGAAAGAAGAGGGACAUGAGGAUCACCCAUGUAGAAGGCUGAGUGU | 33.9 | 35.2 |  | 
UUAUUAGCAGGAUAUAUCCACGACCACAUGAGGAUCACCCAUGUGGCCGCUUGAGGUUGUAUAGAAGGGCUUUAUU | 15.3 | 14.6 |  | 
UUUUAACAUGAGGAUCACCCAUGUGAGGAUAUCGAAAUUUAUAUUAAUAUUAAUUAAACGAGAAGGCACAUUUU | 61.5 | 86.4 |  | 
CACCGUAACAGAGGAUAUCAAACAUGAGGAUCACCCAUGUAAUAAAUGAGAAUUUCGAAUGUACCUGAGAAGGCUGAAACCGGC | 35.6 | 41.1 |  | 
GCCGAUUAAGUGAGGAUAUACCUAUGGAUACAUAGGUAGAAGGUACAUGAGGAUCACCCAUGUUCCUCAUCGGC | 10 | 12.2 |  | 
